This note sets out measurements from ChEMBL document CHEMBL1949585, “Design, synthesis and evaluation of telomerase inhibitory, hTERT repressing, and anti-proliferation activities of symmetrical 1,8-disubstituted amidoanthraquinones” (Eur J Med Chem, 2012).

In test [1] the test system is NCI-H522. Briefly: Cytotoxicity against human NCI-H522 cells assessed as cell growth at 10 uM relative to control. The test is classed as functional. To be noted: read-out: Activity. The essentials:
(§1)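 Single-concentration screen in the NCI 60 human tumour cell line panel covering nine cancer types. Values are the mean growth percentage of compound-treated cells, with untreated control cells set as 100%.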

Test [2] concerns NCI-H460. The test is described as follows: Cytotoxicity against human NCI-H460 cells assessed as cell growth at 10 uM relative to control. The format is functional. Conditions: read-out: Activity. The essentials: as §1
In test [3] the test system is NCI-H226. Briefly: Cytotoxicity against human NCI-H226 cells assessed as cell growth at 10 uM relative to control. The test is classed as functional. Conditions: read-out: Activity. The essentials:
as §1

Test [4] relates to NCI-H322M. The test is described as follows: Cytotoxicity against human NCI-H322M cells assessed as cell growth at 10 uM relative to control. The format is functional. Conditions: read-out: Activity. The essentials:
as §1

The test system of test [5] is MDA-MB-468. The test is described as follows: Cytotoxicity against human MDA-MB-468 cells assessed as cell growth at 10 uM relative to control. The test is classed as functional. Conditions: read-out: Activity. The essentials: as §1
In test [6] the test system is TK-10. Briefly: Cytotoxicity against human TK10 cells assessed as cell growth at 10 uM relative to control. To be noted: read-out: Activity. The test is classed as functional. The essentials:
(§2)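 Run in the NCI 60-cell human tumour panel. Cells were exposed to 10 µM compound, and growth was given as a percentage of untreated control cells set to 100%.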

Test [7] relates to UO-31. The test is described as follows: Cytotoxicity against human UO31 cells assessed as cell growth at 10 uM relative to control. The format is functional. To be noted: read-out: Activity. The essentials:
as §2

Test [8] in a line: Inhibition of human TERT expression in H1299 cells at 100 uM after 24 hrs by secreted alkaline phosphatase reporter gene assay relative to control; values are per cent of control. Conditions: NCI-H1299. A general note: A reporter such as luciferase makes a cellular process visible.
Test [9] concerns RPMI-8226. The test is described as follows: Growth inhibition of human RPMI8226 cells at 10 uM relative to control. The format is functional. Conditions: read-out: GI. The essentials: as §2
In test [10] the test system is SN12C. Briefly: Cytotoxicity against human SN12C cells assessed as cell growth at 10 uM relative to control. The format is functional. Conditions: read-out: Activity. The essentials:
as §1

For test [11], the system named is SF-295. Briefly: Cytotoxicity against human SF295 cells assessed as cell growth at 10 uM relative to control. The format is functional. Conditions: read-out: Activity. The essentials:
as §1

Test [12] concerns EKVX. Briefly: Cytotoxicity against human EKVX cells assessed as cell growth at 10 uM relative to control. Conditions: read-out: Activity. The format is functional. The essentials:
as §1

The test system of test [13] is SK-MEL-5. Briefly: Cytotoxicity against human SK-MEL-5 cells assessed as cell growth at 10 uM relative to control. The test is classed as functional. Conditions: read-out: Activity. The essentials:
as §1

Test [14] deals with HT-29. Briefly: Cytotoxicity against human HT-29 cells assessed as cell growth at 10 uM relative to control. The test is classed as functional. To be noted: read-out: Activity. The essentials:
as §1

Test [15] has as its system KM12. The test is described as follows: Cytotoxicity against human KM12 cells assessed as cell growth at 10 uM relative to control. The test is classed as functional. To be noted: read-out: Activity. The essentials:
as §1

Test [16] deals with OVCAR-5. Briefly: Cytotoxicity against human OVCAR5 cells assessed as cell growth at 10 uM relative to control. The format is functional. To be noted: read-out: Activity. The essentials: as §1
The subject of test [17] is M14. The test is described as follows: Cytotoxicity against human M14 cells assessed as cell growth at 10 uM relative to control. The test is classed as functional. To be noted: read-out: Activity. The essentials: as §1
The subject of test [18] is HCT-116. Briefly: Cytotoxicity against human HCT116 cells assessed as cell growth at 10 uM relative to control. The format is functional. Conditions: read-out: Activity. The essentials: as §1
For test [19], the system named is OVCAR-4. The test is described as follows: Cytotoxicity against human OVCAR4 cells assessed as cell growth at 10 uM relative to control. The format is functional. Conditions: read-out: Activity. The essentials:
as §1

The subject of test [20] is NCI/ADR-RES. The test is described as follows: Cytotoxicity against human NCI/ADR-RES cells assessed as cell growth at 10 uM relative to control. The format is functional. To be noted: read-out: Activity. The essentials: as §1
Test [21] has as its system SR. The test is described as follows: Cytotoxicity against human SR cells assessed as cell growth at 10 uM relative to control. The format is functional. To be noted: read-out: Activity. The essentials:
as §2

In the case of `COC(=O)CNCC(=O)Nc1cccc2c1C(=O)c1c(NC(=O)CNCC(=O)OC)cccc1C2=O`, the growth at 10 µM in test [1] came to 96.8%; in test [2], 95.1%; in test [3], 84.6%; in test [4], 94.5%; in [5], 83.8%; in [6], 84.9%. Also, the growth at 10 µM in test [7] was 88.9%; in test [10] it was 90.4%; in test [11], 97.2%; in test [12], 104%; in [13] it was 94.3%; in test [14], 96.3%. Besides, the growth at 10 µM in test [15] was determined as 107%; in test [16], 106%; in [17], 113%; in [18], 96.4%; in test [19], 87.7%; in test [20], 92.9%. This compound also yielded a level, % of control in test [8] of 12%. Also, the inhibition of growth at 10 µM in test [9] was determined as 31.4%.

As for `CCN(CC)CC(=O)Nc1cccc2c1C(=O)c1c(NC(=O)CN(CC)CC)cccc1C2=O`, the growth at 10 µM is 88% in [1]; 97.2% in test [2]; 85.5% in test [3]; 93.8% in test [4]; 86.6% in test [5]; 105% in test [6]. Also, the growth at 10 µM in test [7] worked out at 87.3%; in test [10], 92.1%; in test [11], 88.9%; in test [12] it was 104%; in [13], 101%; in [14] it was 101%. Moreover, the growth at 10 µM in [15] was 119%; in test [21], 88.5%; in [16] it was 101%; in [17], 98.6%; in [18], 84.2%; in test [19], 91.3%. In addition, in test [20], the growth at 10 µM was found to be 101%. The compound further yielded a level, % of control in test [8] of 42%.
